These results are taken from ChEMBL document CHEMBL5042498, “Development of 3-(4-Chlorophenyl)-1-(phenethyl)urea Analogues as Allosteric Modulators of the Cannabinoid Type-1 Receptor: RTICBM-189 is Brain Penetrant and Attenuates Reinstatement of Cocaine-Seeking Behavior” (J Med Chem, 2022).

Data set [1] has as its target Cannabinoid receptor 2 (Homo sapiens) (UniProt P34972). Description: Agonist activity at human CB2 receptor CP55940-stimulated calcium mobilization at 10 uM incubated for 15 mins FLIPR assay relative to control. It is filed as functional. Put shortly:
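CB2 agonist screen in CHO-RD-HGA16 cells stably expressing human CB2, loaded with Calcium 5 dye for 45 min at 37 °C. Cells were pretreated 15 min with vehicle, then the test compound was added at a single concentration. Fluorescence was read on FLIPR every 1 s for 90 s (485/525 nm). Response is expressed as % of CP55,940 Emax.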

Data set [2] addresses T1, Cannabinoid receptor 1 (Homo sapiens, UniProt P21554). Put plainly: Allosteric antagonist activity at human CB1 receptor expressed in CHO-RD-HGA16 cells overexpressing Galpha16 assessed as inhibition of CP55940-stimulated calcium mobilization incubated for 15 mins FLIPR assay. It is filed as functional, cell-based.
The target in data set [3] is T1, Cannabinoid receptor 1. Description: Agonist activity at human CB1 receptor CP55940-stimulated calcium mobilization at 10 uM incubated for 15 mins FLIPR assay relative to control. It is filed as functional. For orientation: Calcium assays in cells follow changes in intracellular calcium, usually with a dye or a luminescent sensor.
In data set [4] the target is Cannabinoid receptor 1 (Mus musculus, UniProt P47746). Put plainly: Allosteric antagonist activity against mouse CB1 receptor in cerebellar membranes measured after 60 mins by [35S]GTPgammaS binding assay. A general note: Binding of GTPγS marks nucleotide exchange on a G protein.
Chain of Cannabinoid receptor 1 (Mus musculus, UniProt P47746) (P47746 whole entry): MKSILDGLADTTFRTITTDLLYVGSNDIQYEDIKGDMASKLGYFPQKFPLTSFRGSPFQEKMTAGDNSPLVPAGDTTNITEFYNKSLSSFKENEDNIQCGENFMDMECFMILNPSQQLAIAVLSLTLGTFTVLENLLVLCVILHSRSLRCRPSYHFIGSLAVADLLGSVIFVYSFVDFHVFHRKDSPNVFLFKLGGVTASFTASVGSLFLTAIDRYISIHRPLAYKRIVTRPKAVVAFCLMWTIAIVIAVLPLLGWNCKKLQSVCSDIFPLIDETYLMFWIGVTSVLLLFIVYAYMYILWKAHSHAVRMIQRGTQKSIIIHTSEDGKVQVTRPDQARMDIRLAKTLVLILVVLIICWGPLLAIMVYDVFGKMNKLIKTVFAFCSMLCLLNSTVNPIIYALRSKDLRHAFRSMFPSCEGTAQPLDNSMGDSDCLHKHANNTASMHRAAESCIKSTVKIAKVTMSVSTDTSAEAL
The target of data set [5] is T1, Cannabinoid receptor 1. Put plainly: Allosteric antagonist activity against human CB1 receptor expressed in HEK293 cells membrane measured after 60 mins by [35S]GTPgammaS binding assay. It is filed as functional, cell membranes. Put shortly:
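Membranes from HEK293 cells expressing hCB1 are used in assay buffer (50 mM Tris, 3 mM MgCl2, 0.2 mM EGTA, 100 mM NaCl, 1 mg/ml BSA, pH 7.4). They are preincubated 10 min, then incubated 60 min at 30 °C with 30 μM GDP, 0.1 nM [35S]GTPγS, 100 nM CP55,940 and serially diluted compound (0.1% DMSO final). Nonspecific binding is set with 30 μM unlabeled GTPγS. Reactions are filtered. Data are normalized to CP55,940 alone and fitted by 3-parameter regression; mean of ≥3 experiments in duplicate.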

Data set [6] addresses Cannabinoid receptor 2 (Homo sapiens) (UniProt P34972). Description: Antagonist activity at human CB2 receptor CP55940-stimulated calcium mobilization incubated for 15 mins FLIPR assay. It is filed as functional. Details: concentration or dose not given beside the values. The essentials:
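CB2 antagonist screen in human CB2 CHO-RD-HGA16 cells loaded with Calcium 5 dye. Cells were pretreated 15 min at 37 °C with the test compound at a single concentration (10 μM), then challenged with CP55,940 at its EC80 during the FLIPR read (90 s, 485/525 nm). Response is expressed as % inhibition of the CP55,940 EC80 signal.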

For data set [7], the target named is T1, Cannabinoid receptor 1. Description: Antagonist activity at N-terminal tagged human CB1 receptor transfected with HEK293 cells assessed as forskolin-stimulated cAMP level in presence of CP55940 by BRET assay. It is filed as functional, cell-based. The essentials: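 HEK293 cells stably expressing hCB1 (3HA-tagged at Otago, untagged at RTI) are transiently transfected with the CAMYEL BRET cAMP sensor. Cells are serum-starved 30 min and given 5 μM coelenterazine H final. Compound dilutions are added together with 5 μM forskolin and 1 μM CP55,940. BRET (460/535) is read for about 20 min at 37 °C.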
A general note: Changes in cAMP serve as a functional read-out for many G protein-coupled receptors.

A short description of data set [8]: Apparent permeability across basolateral to apical side in MDCK-MDR1 cells at 10 uM measured upto 90 mins by LC-MS/MS analysis. It is filed as ADME, cell-based, Canis lupus familiaris. As to conditions: dog, mdck-mdr1, 1.5 h. Put shortly: (§1)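 MDCK-MDR1 cells (passage 5) were grown 3 days on polycarbonate Transwell supports and equilibrated 30 min at 37 °C in HBSS with 10 mM HEPES and 0.25% BSA, pH 7.4, before TEER was measured. Test article at 10 μM was placed in the donor chamber (apical or basolateral), with light agitation at 37 °C. Receiver samples were taken at 30, 60 and 90 min and analysed by LC-MS/MS. Papp = (dQ/dt)/(A·Ci·60). References were atenolol, propranolol and digoxin.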

Data set [9] can be described thus: Cmax in Sprague-Dawley rat brain at 10 mg/kg, ip measured upto 24 hrs post dose by LC-MS/MS analysis.
Data set [10] in a line: Metabolic stability in rat liver microsomes assessed as clearance in presence of NADPH measured upto 45 mins by LC-MS/MS analysis. As to conditions: 0.75 h. In kind it is ADME, Microsome. The essentials: (§2)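 Rat liver microsomes (0.5 mg/mL protein) in 100 mM potassium phosphate, pH 7.4, at 37 °C with 1 mM NADPH. Samples were taken at 0, 5, 15, 30 and 45 min, quenched with acetonitrile and analysed by LC/MS/MS. Half-life and clearance were derived from two independent experiments in duplicate.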

Data set [11] in a line: Cmax in Sprague-Dawley rat plasma at 10 mg/kg, ip measured upto 24 hrs post dose by LC-MS/MS analysis.
The nature of data set [12]: Aqueous solubility of compound. It is filed as physicochemical. The following applies: buffer.
Data set [13] can be described thus: Apparent permeability across apical to basolateral side in MDCK-MDR1 cells at 10 uM measured upto 90 mins by LC-MS/MS analysis. In kind it is ADME, cell-based, Canis lupus familiaris. As to conditions: dog, mdck-mdr1, 1.5 h. Put shortly:
as §1

Data set [14] in a line: Tmax in Sprague-Dawley rat brain at 10 mg/kg, ip measured upto 24 hrs post dose by LC-MS/MS analysis.
Data set [15] can be described thus: Plasma protein binding in rat. It is filed as ADME, cell-free.
Data set [16] in a line: AUC infinity in Sprague-Dawley rat plasma 10 mg/kg, ip measured upto 24 hrs post dose by LC-MS/MS analysis.
A short description of data set [17]: AUC infinity in Sprague-Dawley rat brain 10 mg/kg, ip measured upto 24 hrs post dose by LC-MS/MS analysis.
Data set [18] can be described thus: Elimination half life in Sprague-Dawley rat plasma 10 mg/kg, ip measured upto 24 hrs post dose by LC-MS/MS analysis.
The nature of data set [19]: Tmax in Sprague-Dawley rat plasma at 10 mg/kg, ip measured upto 24 hrs post dose by LC-MS/MS analysis.
A short description of data set [20]: Metabolic stability in rat liver microsomes assessed as half life in presence of NADPH measured upto 45 mins by LC-MS/MS analysis. It is filed as ADME, Microsome. As to conditions: 0.75 h. The essentials:
as §2

The nature of data set [21]: Clearance in Sprague-Dawley rat plasma at 10 mg/kg, ip measured upto 24 hrs post dose by LC-MS/MS analysis.
Data set [22] in a line: Toxicity in Sprague-Dawley rat assessed as reduction in locomotion at 10 mg/kg, ip. It is filed as organism-based. The following applies: in vivo. The essentials:
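Rats received 10 mg/kg i.p. compound or vehicle 15 min before being placed in locomotion chambers, after at least three days of handling. Locomotor activity was recorded for 30 min and analysed by two-way ANOVA.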

In a further data set the test system is Rattus norvegicus. Put plainly: Attenuation of cocaine reinstatement in 7 day cocaine treated Sprague-Dawley rat assessed as reduction in cocaine seeking behaviour at 10 mg/kg, ip treated for 10 mins prior to administration of cocaine priming injection. In kind it is functional, organism-based. The essentials: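 Male Sprague-Dawley rats (280-300 g) with jugular catheters self-administered cocaine (0.75 mg/kg/inf, FR1 raised to FR5) in 2-h sessions for 14 days, then underwent 7 days of extinction. On the test day, compound (10 mg/kg) or vehicle was given 10 min before a priming cocaine injection (10 mg/kg i.p.), and lever responding was measured.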

Each structure is given as a SMILES string. Calls of active or inactive are those of the source.

Chain of Cannabinoid receptor 2 (Homo sapiens) (P34972 whole entry): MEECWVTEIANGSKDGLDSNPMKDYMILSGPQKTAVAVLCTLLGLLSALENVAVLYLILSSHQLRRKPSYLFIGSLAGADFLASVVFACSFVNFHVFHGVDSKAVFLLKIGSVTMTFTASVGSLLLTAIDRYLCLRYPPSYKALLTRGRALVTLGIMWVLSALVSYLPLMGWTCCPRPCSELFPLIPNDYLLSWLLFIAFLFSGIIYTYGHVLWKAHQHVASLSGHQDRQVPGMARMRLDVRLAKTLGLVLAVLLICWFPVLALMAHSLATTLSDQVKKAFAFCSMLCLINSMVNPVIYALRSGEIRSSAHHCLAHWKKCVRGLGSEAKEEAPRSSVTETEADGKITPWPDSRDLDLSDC
T1 sequence (P21554 whole entry): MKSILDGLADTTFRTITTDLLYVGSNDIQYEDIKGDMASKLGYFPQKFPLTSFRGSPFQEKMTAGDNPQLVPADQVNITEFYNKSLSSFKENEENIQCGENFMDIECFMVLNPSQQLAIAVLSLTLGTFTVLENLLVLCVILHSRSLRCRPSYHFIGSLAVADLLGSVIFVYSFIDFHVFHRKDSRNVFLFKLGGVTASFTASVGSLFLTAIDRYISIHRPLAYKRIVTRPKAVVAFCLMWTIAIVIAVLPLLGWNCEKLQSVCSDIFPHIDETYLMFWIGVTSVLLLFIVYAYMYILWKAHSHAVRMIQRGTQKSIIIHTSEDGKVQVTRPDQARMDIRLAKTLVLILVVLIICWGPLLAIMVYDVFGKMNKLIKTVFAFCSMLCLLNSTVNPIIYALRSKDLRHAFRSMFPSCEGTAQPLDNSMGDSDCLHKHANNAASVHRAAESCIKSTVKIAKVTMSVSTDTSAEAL

Broadly, the Emax is the maximal effect, on the per cent scale that the assay sets. What is called IC50 is the point on the concentration scale where inhibition reaches its midpoint. For `CC(C)(C)c1ccc(CCNC(=O)Nc2ccc(Cl)cc2)cc1`, the Emax is less than 20% in data set [1] and less than 30% at Cannabinoid receptor 1 [3]. Moreover, the IC50 at Cannabinoid receptor 1 [2] is 537 nM; at Cannabinoid receptor 1 [4], greater than 10000 nM; at Cannabinoid receptor 1 [5], greater than 10000 nM; on Cannabinoid receptor 1 [7], greater than 10000 nM. The Activity in [6] is less than 35%.

Broadly, the Cmax is the highest concentration seen after dosing. As a reminder, the solubility is the dissolved amount per volume that the medium holds. What is called Tmax is the time at which the peak concentration occurs. In general, AUC(0-inf) refers to total exposure, with the tail of the curve extrapolated. As usually defined, the half-life is the time needed for the level to fall by half in the phase considered. In general, CL/F refers to the apparent clearance, not corrected for the fraction that reaches the circulation. As to `O=C(NCCc1cccc(Cl)c1)Nc1ccc(Cl)cc1`, the Emax in data set [1] is less than 20%. In addition, the Papp in data set [8] is 21.3 10^-6 cm/s; in data set [13] it was 19.2 10^-6 cm/s. The results for the IC50 on Cannabinoid receptor 1 [2], at Cannabinoid receptor 1 [5] and on Cannabinoid receptor 1 [7] were 28.8 nM, 5130 nM and 1510 nM, respectively. The Cmax in [9] came to 595 ng/mL; in data set [11], 288 ng/mL. The CLH in [10] was 99.3 µL/min/mg. The molecule further returned a solubility in [12] of less than 1 µM. In addition, the Tmax in data set [14] and in [19] was 24 min in each case. In data set [15], the PPB is recorded as 99.6%. Moreover, the values for the AUC(0-inf) in [16] and in data set [17] were 715 ng·h/mL and 1440 ng·h/mL, respectively. The half-life in data set [18] was found to be 37.8 min. For the same molecule, in data set [20], the t1/2 worked out at 14.9 min. Besides, the Activity in data set [6] is less than 35%; in data set [22], “Non-Toxic”. The CL/F in data set [21] is 241 mL/min/kg. Besides, the outcome in the data set with Rattus norvegicus was Active.

Regarding `O=C(NCCc1ccc(F)cc1)Nc1ccc(Cl)cc1`, the figures for the Emax (in [1]; on Cannabinoid receptor 1 [3]) were less than 20% and less than 30%, respectively. The IC50 at Cannabinoid receptor 1 [2] was 105 nM; at Cannabinoid receptor 1 [4], 891 nM; on Cannabinoid receptor 1 [5], 4370 nM; on Cannabinoid receptor 1 [7] it was 1700 nM. The Activity in [6] is less than 35%.

On to `COc1ccc(CCNC(=O)Nc2ccc(Cl)cc2)cc1`, for which the results for the Emax (in data set [1]; on Cannabinoid receptor 1 [3]) were less than 20% and less than 30%, respectively. For the same molecule, the IC50 is 214 nM at Cannabinoid receptor 1 [2], 3720 nM at Cannabinoid receptor 1 [4], 5620 nM at Cannabinoid receptor 1 [5] and 4170 nM at Cannabinoid receptor 1 [7]. For the same molecule, the Activity in [6] is less than 35%.
